{"source": "ChEMBL document CHEMBL1126115", "about": "“Synthesis of a homologous series of ketomethylene arginyl pseudodipeptides and application to low molecular weight hirudin-like thrombin inhibitors” (J Med Chem, 1992)", "note": "Starred links: 1 amine or outer side, 2 acyl side, 3 side chain; linkers in the order of their positions; H or OH if unused. Non-standard residues stand in square brackets, D forms with d. Residues, ends and D or L forms follow the SMILES beside them. X1 = NC(N)=NCCCC(N[*:1])C(=O)CCCCC(=O)[*:2]; X2 = O=C(C/C=C/CN[*:1])[*:2]"}
{"test_system": "Rattus norvegicus", "experiment": "Antithrombotic effect compared to recombinant hirudin in the rat rretiovenous shunt model after intravenous administration", "assay_type": "functional", "method_in_brief": "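Urethane-anaesthetised rats on a temperature-controlled heating plate; right carotid artery and left jugular vein catheterised and joined by a 2-cm glass capillary (1 mm internal diameter) as thrombogenic surface. Compound or saline given intravenously 5 min before the shunt was opened. Patency followed by capillary temperature rise (thermocouple). ED15 is the dose giving a 15-min prolongation of shunt patency.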", "units": {"ED15": "mg/kg"}}
{"smiles": "CC[C@H](C)[C@H](NC(=O)[C@@H]1CCCN1C(=O)[C@H](CCC(=O)O)NC(=O)[C@H](Cc1ccccc1)NC(=O)[C@H](CC(=O)O)NC(=O)C/C=C/CNC(=O)C/C=C/CNC(=O)CCCCC(=O)[C@H](CCCN=C(N)N)NC(=O)[C@@H]1CCCN1C(=O)[C@@H](Cc1ccccc1)NC(C)=O)C(=O)N1CCC[C@H]1C(=O)N[C@@H](CC(C)C)C(=O)O", "ED15": 6.27}
{"target": "Prothrombin (Homo sapiens, UniProt P00734)", "experiment": "Compound was evaluated for their ability to inhibit the alpha-thrombin-mediated hydrolysis of the fluorescent substrate Tos-Gly-Pro-Arg-Amc", "method_in_brief": "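Human α-thrombin (30 pM) added to start the reaction, 25 °C, 0.1 M Tris-HCl pH 7.8 with 0.1 M NaCl and 0.1% PEG 6000. […] Initial rates of Amc fluorescence read at ex 383/em 455 nm, calibrated against free 7-amino-4-methylcoumarin. Ki obtained by nonlinear fit to a competitive inhibition equation.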", "units": {"Ki": "nM"}}
{"smiles": "CC[C@H](C)[C@H](NC(=O)[C@H](CCC(=O)O)NC(=O)[C@H](CCC(=O)O)NC(=O)[C@H](Cc1ccccc1)NC(=O)[C@H](CC(=O)O)NC(=O)CNC(=O)[C@H](CC(=O)O)NC(=O)[C@H](CC(N)=O)NC(=O)[C@H](Cc1c[nH]cn1)NC(=O)[C@H](CO)NC(=O)[C@H](CCC(N)=O)NC(=O)CCCC(=O)[C@H](CCCN=C(N)N)NC(=O)[C@@H]1CCCN1C(=O)[C@H](Cc1ccccc1)NC(C)=O)C(=O)N1CCC[C@H]1C(=O)N[C@@H](CCC(=O)O)C(=O)N[C@@H](CCC(=O)O)C(=O)N[C@@H](Cc1ccc(O)cc1)C(=O)N[C@@H](CC(C)C)C(=O)N[C@@H](CCC(N)=O)C(=O)O", "Ki": 0.56}
{"smiles": "CC[C@H](C)[C@H](NC(=O)[C@H](CCC(=O)O)NC(=O)[C@H](CCC(=O)O)NC(=O)[C@H](Cc1ccccc1)NC(=O)[C@H](CC(=O)O)NC(=O)CNC(=O)[C@H](CC(=O)O)NC(=O)[C@H](CC(N)=O)NC(=O)[C@H](Cc1c[nH]cn1)NC(=O)[C@H](CO)NC(=O)[C@H](CCC(N)=O)NC(=O)CC(=O)[C@H](CCCN=C(N)N)NC(=O)[C@@H]1CCCN1C(=O)[C@H](Cc1ccccc1)NC(C)=O)C(=O)N1CCC[C@H]1C(=O)N[C@@H](CCC(=O)O)C(=O)N[C@@H](CCC(=O)O)C(=O)N[C@@H](Cc1ccc(O)cc1)C(=O)N[C@@H](CC(C)C)C(=O)N[C@@H](CCC(N)=O)C(=O)O", "Ki": 3.8}
{"smiles": "CC[C@H](C)[C@H](NC(=O)[C@H](CCC(=O)O)NC(=O)[C@H](CCC(=O)O)NC(=O)[C@H](Cc1ccccc1)NC(=O)[C@H](CC(=O)O)NC(=O)CNC(=O)[C@H](CC(=O)O)NC(=O)[C@H](CC(N)=O)NC(=O)[C@H](Cc1c[nH]cn1)NC(=O)[C@H](CO)NC(=O)[C@H](CCC(N)=O)NC(=O)CCCCC(=O)[C@H](CCCN=C(N)N)NC(=O)[C@@H]1CCCN1C(=O)[C@H](Cc1ccccc1)NC(C)=O)C(=O)N1CCC[C@H]1C(=O)N[C@@H](CCC(=O)O)C(=O)N[C@@H](CCC(=O)O)C(=O)N[C@@H](Cc1ccc(O)cc1)C(=O)N[C@@H](CC(C)C)C(=O)N[C@@H](CCC(N)=O)C(=O)O", "Ki": 0.14}
{"smiles": "CC[C@H](C)[C@H](NC(=O)[C@@H]1CCCN1C(=O)[C@H](CCC(=O)O)NC(=O)[C@H](Cc1ccccc1)NC(=O)[C@H](CC(=O)O)NC(=O)C/C=C/CNC(=O)C/C=C/CNC(=O)CCCCC(=O)C(CCCN=C(N)N)NC(=O)[C@@H]1CCCN1C(=O)[C@H](Cc1ccccc1)NC(C)=O)C(=O)N1CCC[C@H]1C(=O)N[C@@H](CC(C)C)C(=O)O", "note": "(stereo partly drawn)", "Ki": 3.5}
{"smiles": "CC[C@H](C)[C@H](NC(=O)[C@@H]1CCCN1C(=O)[C@H](CCC(=O)O)NC(=O)[C@H](Cc1ccccc1)NC(=O)[C@H](CC(=O)O)NC(=O)C/C=C/CNC(=O)C/C=C/CNC(=O)C/C=C/CNC(=O)CCCCC(=O)C(CCCN=C(N)N)NC(=O)[C@@H]1CCCN1C(=O)[C@H](Cc1ccccc1)NC(C)=O)C(=O)N1CCC[C@H]1C(=O)N[C@@H](CC(C)C)C(=O)O", "note": "(stereo partly drawn) (Ac-FP[X1][X2][X2][X2]DFEPIPL-OH)", "Ki": 3.2}
{"smiles": "CC[C@H](C)[C@H](NC(=O)[C@@H]1CCCN1C(=O)[C@H](CCC(=O)O)NC(=O)[C@H](Cc1ccccc1)NC(=O)[C@H](CC(=O)O)NC(=O)C/C=C/CNC(=O)CCCCC(=O)[C@H](CCCN=C(N)N)NC(=O)[C@@H]1CCCN1C(=O)[C@H](Cc1ccccc1)NC(C)=O)C(=O)N1CCC[C@H]1C(=O)N[C@@H](CC(C)C)C(=O)O", "note": "(HELM PEPTIDE1{[ac].F.P.[NC(N)=NCCC[C@H](N[*:1])C(=O)CCCCC(=O)[*:2]].[O=C(C/C=C/CN[*:1])[*:2]].D.F.E.P.I.P.L}$$$$V2.0)", "Ki": 300}
{"smiles": "CC[C@H](C)[C@H](NC(=O)[C@@H]1CCCN1C(=O)[C@H](CCC(=O)O)NC(=O)C(Cc1ccccc1)NC(=O)[C@H](CC(=O)O)NC(=O)CNC(=O)[C@H](CC(=O)O)NC(=O)[C@H](CC(N)=O)NC(=O)[C@H](Cc1cnc[nH]1)NC(=O)[C@H](CO)NC(=O)[C@H](CCC(N)=O)NC(=O)[C@@H]1CCCN1C(=O)[C@H](CCCNC(=N)N)N(C)C(=O)[C@@H]1CCCN1C(=O)C(Cc1ccccc1)NC(C)=O)C(=O)N1CCC[C@H]1C(=O)N[C@@H](CC(C)C)C(=O)O", "note": "(stereo in doubt)", "Ki": 2.8}
